How the values were obtained:
[1] = tested on: human; experiment: amount in urine after dosing (umol); conditions: dosed: tert-amyl methyl ether, 38.4 ppm, inhalation, duration: 4 hr
Summary of the method: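 Sampling and analytical methods are those of each source and frequently went unreported. The concentration-versus-time and amount-versus-time points were compiled from published in vivo toxicokinetic studies and two structured collections. Most were digitised from plot screenshots with WebPlotDigitizer, with others copied from tables, in the reported units.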

[2] = tested on: rat; experiment: amount in urine after dosing (umol); conditions: dosed: tert-amyl methyl ether, 38.4 ppm, inhalation, duration: 4 hr, F344 (Harlan Winkelmann)
[3] = tested on: rat; conditions: dosed: benzo[a]pyrene, 50 umol/kg, oral, male, Wistar
[4] = tested on: rat; conditions: dosed: benzo[a]pyrene, 20 umol/kg, dermal, duration: continuous, male, Wistar
[5] = tested on: rat; conditions: dosed: benzo[a]pyrene, 10 umol/kg, dermal, duration: continuous, male, Wistar
[6] = tested on: rat; conditions: dosed: benzo[a]pyrene, 50 umol/kg, dermal, duration: continuous, male, Wistar
[7] = tested on: rat; conditions: dosed: benzo[a]pyrene, 10 umol/kg, oral, male, Wistar
[8] = tested on: rat; conditions: dosed: benzo[a]pyrene, 20 umol/kg, oral, male, Wistar
[9] = tested on: rat; experiment: concentration in kidney after dosing; conditions: dosed: benzo(a)pyrene, 40 umol/kg, iv, male, Sprague Dawley
[10] = tested on: rat; experiment: concentration in lung after dosing; conditions: dosed: benzo(a)pyrene, 40 umol/kg, iv, male, Sprague Dawley
[11] = tested on: rat; experiment: concentration in adipose after dosing; conditions: dosed: benzo(a)pyrene, 40 umol/kg, iv, male, Sprague Dawley
[12] = tested on: rat; experiment: concentration in feces after dosing; conditions: dosed: benzo(a)pyrene, 40 umol/kg, iv, male, Sprague Dawley
[13] = tested on: rat; experiment: concentration in urine after dosing; conditions: dosed: benzo(a)pyrene, iv, male, Sprague Dawley
[14] = tested on: rat; experiment: concentration in skin after dosing; conditions: dosed: benzo(a)pyrene, 40 umol/kg, iv, male, Sprague Dawley
[15] = tested on: rat; experiment: concentration in blood after dosing; conditions: dosed: benzo(a)pyrene, 40 umol/kg, iv, male, Sprague Dawley
[16] = tested on: rat; experiment: concentration in liver after dosing; conditions: dosed: benzo(a)pyrene, 40 umol/kg, iv, male, Sprague Dawley
[17] = tested on: rat; conditions: dosed: benzo[a]pyrene, 1 mg/kg, iv, male, Sprague Dawley
[18] = tested on: rat; experiment: concentration in serum after dosing; conditions: dosed: benzo[a]pyrene, 20 mg/kg, oral, male, Wistar
[19] = tested on: rat; conditions: dosed: benzo[a]pyrene, 1 mg/kg, iv, male, Sprague Dawley; remark: listed apart in the source

CCC(C)(O)C(=O)O (stereo not drawn) [2-hydroxy-2-methyl butyrate]
amount in urine ([1]; 0.1093 h): 54.7 | amount in urine ([1]; 6.284 h): 93.4 | amount in urine ([1]; 12.15 h): 100 | amount in urine ([1]; 18.2 h): 59.9 | amount in urine ([1]; 24.12 h): 39.1 | amount in urine ([1]; 30.12 h): 33.6 | amount in urine ([1]; 36.29 h): 57.8 | amount in urine ([1]; 42.13 h): 29.8 | amount in urine ([1]; 48.22 h): 51.6 | amount in urine ([2]; 5.978 h): 0.204 | amount in urine ([2]; 12 h): 0.29 | amount in urine ([2]; 18.07 h): 0.213 | amount in urine ([2]; 24.08 h): 0.0776 | amount in urine ([2]; 29.94 h): 0.0345 | amount in urine ([2]; 36.02 h): 0.092 | amount in urine ([2]; 42.04 h): 0.103 | amount in urine ([2]; 48.11 h): 0.0517

Oc1ccc2ccc3c4ccccc4cc4ccc1c2c43 [3-OH-benzo[a]pyrene]
amount in urine after dosing ([3]; 23.43 h): 7.37 µg | amount in urine after dosing ([3]; 47.73 h): 18.4 µg | amount in urine after dosing ([3]; 71.9 h): 31.3 µg | amount in urine after dosing ([3]; 95.37 h): 33.1 µg | amount in urine after dosing ([3]; 120.29 h): 33.4 µg | amount in urine after dosing ([3]; 144.04 h): 33.6 µg | amount in urine after dosing ([4]; 23.4 h): 0.591 µg | amount in urine after dosing ([4]; 48.57 h): 2.38 µg | amount in urine after dosing ([4]; 72.51 h): 6.61 µg | amount in urine after dosing ([4]; 96.49 h): 9.6 µg | amount in urine after dosing ([4]; 120.43 h): 10.6 µg | amount in urine after dosing ([4]; 145.24 h): 11 µg | amount in urine after dosing ([5]; 23.76 h): 0.169 µg | amount in urine after dosing ([5]; 48.25 h): 1.6 µg | amount in urine after dosing ([5]; 72.44 h): 5.62 µg | amount in urine after dosing ([5]; 96.26 h): 8.27 µg | amount in urine after dosing ([5]; 120.41 h): 10.3 µg | amount in urine after dosing ([5]; 145.21 h): 10.7 µg | amount in urine after dosing ([6]; 23.15 h): 4.97 µg | amount in urine after dosing ([6]; 47.4 h): 8.97 µg | amount in urine after dosing ([6]; 71.67 h): 13.3 µg | amount in urine after dosing ([6]; 95.8 h): 17.3 µg | amount in urine after dosing ([6]; 120.35 h): 20 µg | amount in urine after dosing ([6]; 144.4 h): 20.8 µg | amount in urine after dosing ([7]; 23.94 h): 0.884 µg | amount in urine after dosing ([7]; 48.41 h): 1.94 µg | amount in urine after dosing ([7]; 72.16 h): 3.75 µg | amount in urine after dosing ([7]; 96.63 h): 4.84 µg | amount in urine after dosing ([7]; 120.41 h): 5.22 µg | amount in urine after dosing ([7]; 144.81 h): 5.41 µg | amount in urine after dosing ([8]; 24.03 h): 3.66 µg | amount in urine after dosing ([8]; 47.78 h): 5.43 µg | amount in urine after dosing ([8]; 72.42 h): 7.03 µg | amount in urine after dosing ([8]; 96.58 h): 7.51 µg | amount in urine after dosing ([8]; 121.02 h): 8.21 µg | amount in urine after dosing ([8]; 144.77 h): 8.23 µg

Oc1ccc2ccc3c4ccccc4cc4ccc1c2c43 [3-hydroxybenzo(a)pyrene]
concentration in kidney ([9]; 2 h): 0.195 µmol/kg | concentration in kidney ([9]; 4 h): 0.429 µmol/kg | concentration in kidney ([9]; 8 h): 0.65 µmol/kg | concentration in kidney ([9]; 16 h): 0.583 µmol/kg | concentration in kidney ([9]; 24 h): 0.347 µmol/kg | concentration in kidney ([9]; 33 h): 0.293 µmol/kg | concentration in kidney ([9]; 48 h): 0.0936 µmol/kg | concentration in kidney ([9]; 72 h): 0.0512 µmol/kg | concentration in lung ([10]; 2 h): 0.023 µmol/kg | concentration in lung ([10]; 4 h): 0.0236 µmol/kg | concentration in lung ([10]; 8 h): 0.0176 µmol/kg | concentration in lung ([10]; 16 h): 0.0153 µmol/kg | concentration in lung ([10]; 24 h): 0.0102 µmol/kg | concentration in lung ([10]; 33 h): 0.0085 µmol/kg | concentration in lung ([10]; 48 h): 0.0047 µmol/kg | concentration in lung ([10]; 72 h): 0.0045 µmol/kg | concentration in adipose ([11]; 2 h): 0.0241 µmol/kg | concentration in adipose ([11]; 4 h): 0.0381 µmol/kg | concentration in adipose ([11]; 8 h): 0.0582 µmol/kg | concentration in adipose ([11]; 16 h): 0.0348 µmol/kg | concentration in adipose ([11]; 24 h): 0.033 µmol/kg | concentration in adipose ([11]; 33 h): 0.0322 µmol/kg | concentration in adipose ([11]; 48 h): 0.0192 µmol/kg | concentration in adipose ([11]; 72 h): 0.0114 µmol/kg | concentration in feces ([12]; 2 h): 0.0001 µmol/kg | concentration in feces ([12]; 4 h): 0.0004 µmol/kg | concentration in feces ([12]; 8 h): 0.0035 µmol/kg | concentration in feces ([12]; 16 h): 0.471 µmol/kg | concentration in feces ([12]; 24 h): 4.71 µmol/kg | concentration in feces ([12]; 33 h): 7.72 µmol/kg | concentration in feces ([12]; 48 h): 8.75 µmol/kg | concentration in feces ([12]; 72 h): 12.9 µmol/kg | concentration in urine ([13]; 2 h, 40 umol/kg): 0.0001 µmol/kg | concentration in urine ([13]; 4 h, 40 umol/kg): 0.0022 µmol/kg | concentration in urine ([13]; 4.5 h, 0.01 mg/kg): 0.000494 mg/kg | concentration in urine ([13]; 4.5 h, 0.05 mg/kg): 0.0016 mg/kg | concentration in urine ([13]; 8 h, 40 umol/kg): 0.0119 µmol/kg | concentration in urine ([13]; 16 h, 40 umol/kg): 0.0604 µmol/kg | concentration in urine ([13]; 24 h, 0.01 mg/kg): 0.000582 mg/kg | concentration in urine ([13]; 24 h, 40 umol/kg): 0.068 µmol/kg | concentration in urine ([13]; 24 h, 0.05 mg/kg): 0.0025 mg/kg | concentration in urine ([13]; 33 h, 40 umol/kg): 0.19 µmol/kg | concentration in urine ([13]; 48 h, 0.01 mg/kg): 6.8e-05 mg/kg | concentration in urine ([13]; 48 h, 40 umol/kg): 0.149 µmol/kg | concentration in urine ([13]; 48 h, 0.05 mg/kg): 0.000305 mg/kg | concentration in urine ([13]; 72 h, 0.01 mg/kg): 2.3e-05 mg/kg | concentration in urine ([13]; 72 h, 40 umol/kg): 0.209 µmol/kg | concentration in urine ([13]; 72 h, 0.05 mg/kg): 0.000115 mg/kg | concentration in skin ([14]; 2 h): 0.385 µmol/kg | concentration in skin ([14]; 4 h): 0.232 µmol/kg | concentration in skin ([14]; 8 h): 0.135 µmol/kg | concentration in skin ([14]; 16 h): 0.103 µmol/kg | concentration in skin ([14]; 24 h): 0.041 µmol/kg | concentration in skin ([14]; 33 h): 0.0215 µmol/kg | concentration in skin ([14]; 48 h): 0.0148 µmol/kg | concentration in skin ([14]; 72 h): 0.0073 µmol/kg | concentration in blood ([15]; 2 h): 0.105 µmol/kg | concentration in blood ([15]; 4 h): 0.0863 µmol/kg | concentration in blood ([15]; 8 h): 0.0912 µmol/kg | concentration in blood ([15]; 16 h): 0.0388 µmol/kg | concentration in blood ([15]; 24 h): 0.0235 µmol/kg | concentration in blood ([15]; 33 h): 0.0142 µmol/kg | concentration in blood ([15]; 48 h): 0.0084 µmol/kg | concentration in blood ([15]; 72 h): 0.0047 µmol/kg | concentration in liver ([16]; 2 h): 0.49 µmol/kg | concentration in liver ([16]; 4 h): 0.588 µmol/kg | concentration in liver ([16]; 8 h): 0.141 µmol/kg | concentration in liver ([16]; 16 h): 0.0819 µmol/kg | concentration in liver ([16]; 24 h): 0.0528 µmol/kg | concentration in liver ([16]; 33 h): 0.0505 µmol/kg | concentration in liver ([16]; 48 h): 0.0149 µmol/kg | concentration in liver ([16]; 72 h): 0.0096 µmol/kg

Oc1ccc2ccc3c4ccccc4cc4ccc1c2c43 [3-hydroxybenzo[a]pyrene]
amount in feces after dosing ([17]; 10.07 h): 4790 ng | amount in feces after dosing ([17]; 24.05 h): 16900 ng | amount in feces after dosing ([17]; 48.1 h): 22700 ng | amount in feces after dosing ([17]; 72.03 h): 23700 ng | amount in feces after dosing ([17]; 96.08 h): 24500 ng | amount in feces after dosing ([17]; 120 h): 24900 ng | concentration in serum ([18]; 1.009 h): 1.32 ng/mL | concentration in serum ([18]; 2.018 h): 1.26 ng/mL | concentration in serum ([18]; 3.995 h): 5.22 ng/mL | concentration in serum ([18]; 6.005 h): 4.15 ng/mL | concentration in serum ([18]; 7.982 h): 2.24 ng/mL | concentration in serum ([18]; 9.992 h): 1.6 ng/mL | amount in urine after dosing ([19]; 10.02 h): 46.8 ng | amount in urine after dosing ([19]; 23.97 h): 166 ng | amount in urine after dosing ([19]; 47.95 h): 220 ng | amount in urine after dosing ([19]; 71.92 h): 269 ng | amount in urine after dosing ([19]; 95.9 h): 310 ng | amount in urine after dosing ([19]; 119.75 h): 346 ng

Reference: EPA's CvTdb concentration-time database
